From PubChem
Hits are enriched below; roughly 0.77% of the tested compounds scored in any of these assays.
mIAP act = increases mouse intestinal alkaline phosphatase activity; muIAP, CDP-Star luminescence, 30 min; hits give high values; 1 = vehicle-only enzyme signal, 0 = enzyme-free wells; activation factor at 10 µM; 330,000 compounds, 0.24% hits; AID 2805;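 active = activation factor of at least 2 at 20 µM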
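Assay system: mouse IAP enzyme; reagent: chemiluminescent substrate CDP-Star; dosing: test compounds delivered from DMSO solution; schedule: 30 min at room temperature; measured by: luminescence from enzymatic CDP-Star hydrolysis; controls: DMSO-only wells and no-enzyme negative control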
mIAP inh = mouse IAP inhibition; purified mouse IAP, CDP-Star luminescence, 30 min; inhibition, % at 10 µM; 330,000 compounds, 0.2% hits; AID 2806;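 active = inhibition of at least 40% at 10 µM in the primary screen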
bIAP inhibitor = intestinal alkaline phosphatase (bovine) inhibition. purified bovine IAP, CDP-star luminescence, 30 min. inhibition, % at 20 µM. 190,000 tested, under 10 active;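 active = over 50% inhibition of intestinal alkaline phosphatase at 20 µM in the single-dose screen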
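System: purified bovine intestinal alkaline phosphatase (IAP) enzyme; Input: IAP diluted 1/65,000,000 in the well; Measured by: CDP-star luminescence signal; Compound dosing: 20 µM single dose; Incubation: 30 min reaction at room temperature.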
hIAP act = human IAP activation; P09923; purified human IAP, CDP-Star luminescence, 30 min; hits give high values; 1 = vehicle-only enzyme, 0 = enzyme-free background; activation factor at 10 µM; 330,000 compounds, 0.16% hits; AID 2524;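 active = activation factor of the enzyme at least 2-fold when tested at 20 µM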
Target sequence (P09923 whole entry, looked up): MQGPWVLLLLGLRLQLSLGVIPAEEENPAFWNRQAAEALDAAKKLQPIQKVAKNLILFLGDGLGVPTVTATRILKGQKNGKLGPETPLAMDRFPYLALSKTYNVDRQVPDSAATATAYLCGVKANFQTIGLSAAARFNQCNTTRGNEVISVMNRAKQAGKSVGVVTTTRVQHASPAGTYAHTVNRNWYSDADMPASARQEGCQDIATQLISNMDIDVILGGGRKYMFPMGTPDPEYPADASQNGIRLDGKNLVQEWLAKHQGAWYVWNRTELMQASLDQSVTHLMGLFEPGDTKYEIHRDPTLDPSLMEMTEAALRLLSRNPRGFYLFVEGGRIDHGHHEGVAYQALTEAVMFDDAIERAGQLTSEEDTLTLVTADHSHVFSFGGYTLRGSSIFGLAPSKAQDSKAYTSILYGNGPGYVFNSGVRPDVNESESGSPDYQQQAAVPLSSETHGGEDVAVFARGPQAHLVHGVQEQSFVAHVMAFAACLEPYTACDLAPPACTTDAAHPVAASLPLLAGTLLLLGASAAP
bIAP activator = increases bovine intestinal alkaline phosphatase activity. purified bovine IAP, CDP-star luminescence, 30 min; hits give high values; fold of DMSO-control signal, blank-subtracted. activation factor at 20 µM. 200,000 compounds, 0.17% hits. AID 1016;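 active = activation factor of 2 or more at 20 µM, a signal rise over negative controls twice the positive control's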
hIAP block = human IAP inhibition; 330,000 compounds, 0.12% hits; inhibition, % at 10 µM; P09923; purified IAP, CDP-Star luminescence, 30 min; AID 2544;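 active = inhibition reaching a set limit with compound at 10 µM in the primary screen, cut at about 35% in these data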
hIAP act confirm = human IAP activation confirmation; activation (%Activity, negative = activation), % at 8.3 µM; 880 compounds, 10% hits; shares compounds with hIAP act; purified IAP, CDP-Star luminescence, 30 min; hits give low values;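 active = at least twofold enzyme activation in any of six single-dose repeats, which the averaged readout prints as negative percent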
mIAP inh confirm = mouse IAP inhibition confirmation; shares compounds with mIAP inh; purified mouse IAP, CDP-Star luminescence, 30 min; inhibition, % at 10 µM; 11,000 compounds, 4.7% hits; AID 434971;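 active = inhibition of at least 40% at 10 µM in either of the two replicates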
A number is an active result; i = inactive; nt = no result shown.

SMILES | mIAP act | mIAP inh | bIAP inhibitor | hIAP act | bIAP activator | hIAP block | hIAP act confirm | mIAP inh confirm
COC(=O)/C=C1\S/C(=N/NC(=O)c2ccccc2)NC1=O | i | i | i | i | i | i | nt | nt
O=C(COc1ccccc1C(=O)N/N=C\c1ccc(O)c(O)c1)N/N=C/c1ccc(O)c(O)c1 | i | 73 | i | i | i | 58 | i | 82
c1ccc(-c2nc(NCCCN3CCOCC3)c3ccccc3n2)cc1 | i | i | i | 2 | i | i | i | nt
COCc1cc(=O)n2[nH]c(-c3ccsc3-n3c(C)ccc3C)cc2n1 | i | 56 | i | i | i | i | nt | 58
CCN(C(=O)CN1C(=O)S/C(=C\c2ccc(F)cc2)C1=O)C1CCS(=O)(=O)C1 (configuration not stated) | i | i | nt | i | nt | i | nt | nt
CCCC(=O)c1cc2c(cc1NC(=O)c1ccccc1F)OCCO2 | i | i | i | i | i | i | nt | nt
CC1(c2ccccc2)NC(=O)N(CC(=O)Nc2ccc3c(c2)CCC3)C1=O (configuration not stated) | i | i | nt | i | nt | i | nt | nt
O=C(Nc1cccc(-c2cccc(Cl)c2)c1)C1CCN(Cc2ccon2)CC1 | 2.33 | i | nt | 2.01 | nt | i | i | i
O=C(CNC(=O)c1ccc2c(c1)OCCO2)N=Nc1c(O)[nH]c2ccccc12 | i | i | nt | i | nt | i | nt | nt
N#CCN1C(=S)N=C(Nc2cccc(Cl)c2)C12CCCCC2 | i | i | i | 2.1 | i | i | -55 | nt
O=C(Nc1cccc(C(=O)O)c1)/C(=C\c1ccccc1)NC(=O)c1ccccc1 | i | i | i | i | i | i | nt | nt
NNC(=O)c1nc[nH]c1C(=O)Nc1ccccn1 | i | i | i | 2.02 | i | i | i | nt
Cc1cc(C(=O)NNC(=O)CCCCC(=O)NNC(=O)c2cc(C)[nH]n2)n[nH]1 | i | i | i | 3.5 | i | i | i | nt
CCOc1ccc(CC(=O)NNC(=S)NCCc2ccccc2)cc1 | i | i | i | 2 | i | i | i | nt
CCCCN(C(=O)CSc1n[nH]c(-c2ccc(C)cc2)n1)c1c(N)n(CCCC)c(=O)[nH]c1=O | i | i | nt | i | nt | i | nt | nt
O=C(CNS(=O)(=O)c1ccccc1)NNC(=O)C(Cl)Cl | i | i | i | 2.2 | i | i | i | nt
CCOc1ccc(OCCOCCNCCOC)cc1 | i | i | i | i | i | i | nt | nt
COc1ccc(C(C)=O)cc1Cn1c(=O)cc(C)[nH]c1=O | i | i | nt | i | nt | i | nt | nt
Cn1cnnc1SCC(=O)Nc1sc2c(c1C(N)=O)CCC2 | i | 57 | i | i | i | i | nt | 54
O=C(COC(=O)CNC(=O)c1cccc(OC(F)F)c1)NNC(=O)c1ccccc1 | i | i | nt | i | nt | i | nt | nt
O=S(=O)(Nc1nc2ccccc2nc1NCC1CCCO1)c1cc(Cl)ccc1Cl (configuration not stated) | i | i | nt | i | nt | i | nt | nt
O=C(Nc1cccc(-c2cccc(F)c2)c1)C1CCN(C2CCC2)CC1 | 3.14 | i | nt | 2.16 | nt | i | i | i
CC(=O)Nc1ccc(NC(=O)Cc2ccc(S(=O)(=O)N3CCCCC3)cc2)cc1 | i | i | nt | i | nt | i | nt | nt
Cn1cc(C(=O)C(F)(F)F)c2ccccc21 | i | i | i | i | i | i | nt | nt
O=c1oc2ccccc2c2oc3cc(O)c(O)cc3c12 | i | 58.2 | nt | i | nt | 70.3 | i | 67.2
SMILES | mIAP act | mIAP inh | bIAP inhibitor | hIAP act | bIAP activator | hIAP block | hIAP act confirm | mIAP inh confirm
CC(=O)NC(=S)NNC(=O)C(c1ccccc1)c1ccccc1 | i | i | i | 2 | 2 | i | i | nt
COc1ccccc1/C=C/CN1CCC(n2nccc2NC(=O)CCc2ccccc2)CC1 | 2.49 | i | nt | 3.32 | nt | i | i | i
CCN(CC)C(=O)C(=O)N/N=C/c1ccc(Cl)cc1Cl | i | i | i | 2.12 | i | i | i | nt
CS(=O)c1ccccc1COC(=O)Nc1cccc(Cl)c1 (configuration not stated) | i | i | i | i | i | i | nt | nt
O=C(NCC1CC1)Nc1ccc(Cl)cc1 | i | i | nt | i | nt | i | nt | nt
COc1cc(Cl)ccc1OCc1cc(C(=O)N2CCCCCCC2)no1 | i | i | nt | i | nt | 39 | i | nt
Cn1ccsc1=NC(=O)c1cc(S(=O)(=O)N2CCOCC2)ccc1F | i | i | nt | i | nt | i | nt | nt
Cc1cccc(NS(=O)(=O)c2ccc3[nH]c(=O)oc3c2)c1C | i | i | nt | i | nt | i | nt | nt
CS(=O)(=O)c1ccc2c(c1)sc1nc(=O)c(/C=C3/C=CC(=O)C(O)=C3)c(N)n12 | i | 74.9 | nt | i | nt | 58.5 | i | 85.3
Cc1cccc2sc(NNC(=O)c3cc(=O)c4ccccc4o3)nc12 | i | i | i | i | i | i | nt | nt
C=CCn1cc(CN2CCC(C(=O)Nc3cccc(-c4cccc(Cl)c4)c3)CC2)c(C)n1 | 6.48 | i | nt | 7.93 | nt | i | i | i
O=C1/C(=C/c2ccc(O)c(O)c2)Oc2cc(O)ccc21 | i | 58.6 | nt | i | nt | 96.5 | i | 69.3
Cc1cccc(-n2ncc3c(NNC(=O)c4ccco4)ncnc32)c1 | i | i | nt | 3.47 | nt | i | -74.5 | nt
COc1cc(/C=C2\SC(=S)N(Nc3ccccc3)C2=O)ccc1O | i | 41 | i | i | i | 40 | i | nt
O=C(NNc1ncnc2c1cnn2-c1ccc(F)cc1)c1ccco1 | i | i | nt | 2.6 | nt | i | -47 | nt
O=c1cc(-c2ccc(O)c(O)c2)oc2cc(O)cc(O)c12 | i | i | nt | i | nt | 58 | i | nt
CCOC(=O)c1cnc(-n2nc(C)cc2C)nc1NNc1nc(-c2ccccc2)cc(-c2ccccc2)n1 | i | i | i | i | i | i | nt | nt
Nc1nc(SCC(=O)Nc2cc(Cl)c(Cl)cc2Cl)n[nH]1 | i | i | nt | i | nt | i | nt | nt
COCCOCCn1c(/C=C/c2ccccc2)nc2ccccc21 | i | i | i | i | i | i | nt | nt
CCOc1cccc(/C=C(\C#N)C(=O)NC2CC2)c1 | i | i | nt | i | nt | i | nt | nt
CN(C)c1ccc2nc3c(=O)[nH]c(=O)nc-3n(CC(O)C(O)C(O)CO)c2c1 (configuration not stated) | i | 41.0 | nt | i | nt | 51.7 | -87.3 | 46.2
Cc1ccc(CC2CC(=O)N(c3ccc(C)cc3)C2=O)cc1 (configuration not stated) | i | i | i | i | i | i | nt | nt
Cc1ccc(S(=O)(=O)N(C)C)cc1NC(=O)CN1C(=O)NC2(CCCc3ccccc32)C1=O (configuration not stated) | i | i | i | i | i | i | nt | nt
O=C(COc1ccccc1Cl)N1CCN(c2ccc([N+](=O)[O-])c(N3CCCCC3)c2)CC1 | i | i | i | 2.1 | i | i | -61 | nt
